# pPAFAH FP inh – pPAFAH (human) enzyme inhibition; Q13093; recombinant pPAFAH, FP-rhodamine probe fluorescence polarization; inhibition, % at 3.39 µM; 330,000 compounds, 1.5% hits;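 active = inhibition above the mean inhibition across the screen plus 3 SD, cut at about 25% in these data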;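 also: inhibitors block binding of the rhodamine activity-based probe so polarization drops; 0% = enzyme with DMSO and 100% = wells lacking pPAFAH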
# PAFAH1B3 FP inh – blocks human PAF acetylhydrolase 1B catalytic subunit 3; Q15102; recombinant PAFAH1B3, FP-rhodamine probe, fluorescence polarization; inhibition, % at 3.39 µM; 340,000 compounds, 0.28% hits; AID 492972;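 active = inhibition above the screen-wide average of all tested compounds plus 3 SD, cut at about 25% in these data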;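 also: 0% = enzyme with DMSO only and 100% = wells lacking PAFAH1B3 protein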
# Target sequence (Q15102 whole entry, looked up): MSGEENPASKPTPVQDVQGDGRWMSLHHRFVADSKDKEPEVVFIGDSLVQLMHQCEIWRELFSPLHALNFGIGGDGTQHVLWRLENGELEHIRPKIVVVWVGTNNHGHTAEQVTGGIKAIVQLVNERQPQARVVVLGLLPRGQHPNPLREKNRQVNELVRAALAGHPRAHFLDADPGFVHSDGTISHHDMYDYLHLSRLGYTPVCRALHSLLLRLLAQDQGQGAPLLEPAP
# PAFAH1B2 FP inh – inhibitors of human PAFAH1B2; 340,000 compounds, 1.2% hits; inhibition, % at 3.39 µM; recombinant PAFAH1B2, FP-rhodamine activity probe, fluorescence polarization; P68402;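 active = inhibition above the mean of all tested compounds plus 3 SD, cut at about 24% in these data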;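 also: 0% = enzyme with DMSO and 100% = wells lacking PAFAH1B2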
# HTRA1 inhibitor – blocks human HTRA1 serine peptidase. Q92743. recombinant HTRA1, FP-rhodamine activity-based probe, fluorescence polarization. inhibition, % at 5.96 µM. 340,000 compounds, 0.5% hits. AID 504803; in the data active = inhibition above about 36%;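 also: 0% = enzyme with DMSO and 100% = wells lacking enzyme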
# Target sequence (Q92743 whole entry, looked up): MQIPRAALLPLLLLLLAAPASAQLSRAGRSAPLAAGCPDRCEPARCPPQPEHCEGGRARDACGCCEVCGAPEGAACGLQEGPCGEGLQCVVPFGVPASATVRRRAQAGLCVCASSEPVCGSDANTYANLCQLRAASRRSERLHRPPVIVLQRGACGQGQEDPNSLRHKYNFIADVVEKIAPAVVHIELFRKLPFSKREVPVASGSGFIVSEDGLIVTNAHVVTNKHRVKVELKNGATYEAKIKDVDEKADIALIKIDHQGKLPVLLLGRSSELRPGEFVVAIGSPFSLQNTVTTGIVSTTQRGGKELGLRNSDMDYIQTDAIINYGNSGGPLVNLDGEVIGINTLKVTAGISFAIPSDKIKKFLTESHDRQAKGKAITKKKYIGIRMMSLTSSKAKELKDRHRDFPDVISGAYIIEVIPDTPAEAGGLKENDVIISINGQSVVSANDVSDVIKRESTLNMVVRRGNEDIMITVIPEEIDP
# mABHD4 FP – inhibitors of mouse ABHD4; AID 720543; inhibition, % at 8.92 µM; 370,000 compounds, 0.54% hits; Q8VD66; purified mABHD4, FP-Rh probe fluorescence polarization;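 active = inhibition exceeding the mean over every tested compound plus 3 SD, cut at about 30% in these data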;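 also: 0% = plate median of compound wells and 100% = S159A mutant with DMSO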
#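 Assay system: mouse ABHD4 enzyme, wild type / Also added: fluorescent activity-based probe FP-Rh / Doses: single nominal dose of 8.92 µM, 0.89% DMSO final / Timing: 45 min compound pre-incubation plus 60 min probe step, 25 °C / Signal: FP readout, ex 525 nm / em 598 nm / Control set: S159A mutant/DMSO as 100%, compound-well median as 0%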
# PAFAH2 inh – inhibitors of human PAFAH2 | recombinant PAFAH2, FP-rhodamine activity probe, fluorescence polarization | inhibition, % at 3.39 µM | 340,000 compounds, 0.99% hits | AID 492956 | Q99487;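 active = inhibition above the mean over all tested compounds plus 3 SD, cut at about 30% in these data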;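 also: inhibitors block probe labeling of enzyme so polarization drops; 0% = enzyme with DMSO and 100% = wells lacking PAFAH2 protein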
# pPAFAH confirm – pPAFAH (human) inhibition, confirmed | inhibition, % at 3.39 µM | AID 463230 | 2,300 compounds, 72% hits | shares compounds with pPAFAH FP inh | recombinant pPAFAH, FP-Rh probe fluorescence polarization;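 active = mean inhibition of the triplicate above the hit cutoff set for the earlier primary screen, cut at about 25% in these data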;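 also: 0% = enzyme with DMSO and 100% = wells lacking pPAFAH enzyme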
# * = called active by the depositor; nt = no result shown. Hits are enriched below; roughly 2.8% of the tested compounds scored in any of these assays.
SMILES,pPAFAH FP inh,PAFAH1B3 FP inh,PAFAH1B2 FP inh,HTRA1 inhibitor,mABHD4 FP,PAFAH2 inh,pPAFAH confirm
Cc1nnc(NC(=O)c2sc3nc(-c4cccs4)cc(C(F)(F)F)c3c2N)s1,70*,11,2,-2,9,15,73*
COc1ccc(C(=O)OCCN(C)C2CN(Cc3cn(Cc4ccccc4Cl)nn3)S(=O)(=O)C2)cc1OC (configuration not stated),nt,nt,nt,nt,5,nt,nt
COc1ccc(CNC2CCC23CCC(C)CC3)cc1OC (configuration not stated),nt,nt,nt,nt,6,nt,nt
COC(=O)c1ccc(Cn2ccc3ccc(-c4ccc5ccn(C(=O)c6ccccc6OC)c5c4)cc32)cc1,nt,nt,nt,nt,-6,nt,nt
N#Cc1cc2c(=O)n3ccccc3nc2n(Cc2ccco2)c1=NC(=O)c1ccco1,37*,10,5,-1,4,-6,9
Cc1onc(C(=O)N2CCN(C(c3ccc(Cl)cc3)c3ccc(Cl)cc3)CC2)c1[N+](=O)[O-],nt,nt,nt,nt,-3,nt,nt
Nc1nnc(CC(=O)N/N=C/c2ccc(-c3ccccc3)o2)s1,3,4,2,3,12,12,nt
O=C1c2nccnc2C(=O)N1Cc1ccccc1,nt,5,0,2,-2,2,nt
Cc1c(C(=O)OCC(=O)NCC2CCCO2)oc2ccccc12 (configuration not stated),6,14,8,2,1,6,nt
O=C(N/N=C/c1cc([N+](=O)[O-])ccc1O)c1cccc2cc[nH]c12,61*,-9,-3,22,8,24,52*
CCOc1ccc(NS(=O)(=O)c2ccc3[nH]c(=O)oc3c2)cc1,55*,5,3,-2,-1,5,52*
O=C(NC(C(=O)N/N=C/c1ccccc1)c1n[nH]c(=O)c2ccccc12)c1ccccc1 (configuration not stated),3,5,2,-24,-4,5,nt
CCOc1ccc(C=NNc2ccc(S(=O)(=O)Nc3ccccc3C(=O)O)cc2[N+](=O)[O-])cc1,57*,25,18,11,nt,21,86*
Cc1nc2ccc(F)cc2cc1C(=O)Nc1ccc(Cl)c(Cl)c1,42*,-6,0,-6,-2,-10,2
CC(C(=O)Nc1ccc(C(=O)O)c(O)c1)N1C(=O)/C(=C\c2ccco2)SC1=S (configuration not stated),38*,16,8,9,nt,18,13
O=C(COC(=O)c1ccc(Cl)nc1)Nc1ncc(Cl)cc1Cl,2,9,2,2,5,6,nt
COC(=O)c1cccc2c([N+](=O)[O-])c(NC(C)=O)cc(C(=O)OC)c12,nt,nt,nt,nt,7,nt,nt
O=C(Nc1cccc(-c2csc(Nc3ccc(Cl)cc3)n2)c1)c1cc([N+](=O)[O-])cc(C(F)(F)F)c1,41*,49*,39*,-4,5,52*,21
CC(C)C(C(=O)O)N1C(=O)/C(=C/C=C/c2ccco2)SC1=S (configuration not stated),78*,23,17,31,nt,61*,54*
COCCNC(=O)/C(C#N)=C/c1cc(C)n(-c2ccc(C)cc2)c1C,55*,7,1,2,-5,8,52*
CCCCCCSc1cccc(-c2nc3ccc(C)cn3c2NC2CCCCC2)c1,5,12,3,-17,5,6,nt
CC(C)Cn1c(=O)cc(N2CCN(c3cccc(C(F)(F)F)c3)CC2)[nH]c1=O,nt,nt,nt,nt,1,nt,nt
O=c1oc(/C=C/c2ccc([N+](=O)[O-])s2)nc2ccccc12,6,-2,7,-3,nt,19,nt
O=C(NC1CCCC1)C1(C(=O)C2CC2)CC(c2ccccn2)=NO1 (configuration not stated),nt,nt,nt,nt,3,nt,nt
COc1cc2c(ccc3cc(OC)c(OC)c(O)c32)cc1O,39*,23,13,24,6,15,22
SMILES,pPAFAH FP inh,PAFAH1B3 FP inh,PAFAH1B2 FP inh,HTRA1 inhibitor,mABHD4 FP,PAFAH2 inh,pPAFAH confirm
COc1ccc(C(=O)OCCN2CCN(C3CN(Cc4cn(Cc5ccccc5C(F)(F)F)nn4)S(=O)(=O)C3)CC2)cc1OC (configuration not stated),nt,nt,nt,nt,-3,nt,nt
Cc1cc(/C=C2\SC(=S)NC2=O)c(C)n1C,39*,17,7,29,21,23,7
CCCN1CCN(C(=O)c2ccc3nc(CC)c(CC)nc3c2)CC1,4,2,0,-2,5,-1,nt
COc1ccc(C2CC(c3ccccc3)=NN2c2ccc(S(N)(=O)=O)cc2)cc1OC (configuration not stated),5,2,0,-11,-16,7,nt
COc1ccc(CNCC#Cc2ccc(C)cc2)c(OC)c1,nt,nt,nt,nt,-1,nt,nt
O=C(O)CN1CCN(Cc2ccccc2F)C1=O,58*,5,1,0,2,3,2
COc1ccc2c(c1)CCCN2C(=O)C1CCCN(S(=O)(=O)c2c(C(C)C)cc(C(C)C)cc2C(C)C)C1 (configuration not stated),nt,nt,nt,nt,-2,nt,nt
O=C1N(Cc2ccccc2)c2ccccc2C12CCCc1oc(CCc3ccccc3)nc12 (configuration not stated),nt,nt,nt,nt,-3,nt,nt
O=C(Nc1ccc(S(=O)(=O)Nc2ccccc2)cc1)C1COc2ccccc2O1 (configuration not stated),40*,6,-6,-49,-27,-7,35*
COc1cccc(NC(=O)Nc2cc(C(=O)NC(C)C)ccc2N2CC3CC(C2)c2cccc(=O)n2C3)c1 (configuration not stated),74*,3,4,2,-3,21,76*
Cc1ccc2cc(N)ccc2n1,nt,12,3,7,-1,-5,nt
O=C(NN=C1CCCCCC1)c1cc2ccccc2cc1O,58*,9,6,11,22,5,11
Cc1ccc(NC(=O)C(C)OC(=O)CCC2CCCCC2)cc1 (configuration not stated),43*,6,7,-27,0,3,8
Cc1ccc(CNC[C@@]23CO[C@H](c4ccc(Cl)cc4)N2[C@@H](c2ccc(Cl)cc2)SC3)o1,nt,nt,nt,nt,-8,nt,nt
CC1=C(C(=O)OCc2ccccc2)C(c2ccsc2)NC(=O)N1C (configuration not stated),9,-6,4,-1,-12,6,nt
O=C(c1cccs1)n1ccc2ccc(-c3ccc4ccn(C(=O)c5cccs5)c4c3)cc21,nt,nt,nt,nt,-14,nt,nt
CC(=O)Nc1cccc2ncccc12,55*,3,-1,4,-9,0,7
COc1ccc2c(c1)CNC2CS(=O)(=O)NCc1ccccc1 (configuration not stated),nt,nt,nt,nt,0,nt,nt
NS(=O)(=O)c1cccc(NC(=O)COC(=O)CCC2CCCC2)c1,20,6,8,-3,-9,24,nt
COCCn1c(C23CC4CC(CC(C4)C2)C3)n[nH]c1=S,5,7,5,4,-2,5,nt

# Screening data (PubChem)
